Experiment [1] concerns the target T1, Alpha-1A adrenergic receptor (Rattus norvegicus, UniProt P43140).
T1 sequence (P43140 whole entry): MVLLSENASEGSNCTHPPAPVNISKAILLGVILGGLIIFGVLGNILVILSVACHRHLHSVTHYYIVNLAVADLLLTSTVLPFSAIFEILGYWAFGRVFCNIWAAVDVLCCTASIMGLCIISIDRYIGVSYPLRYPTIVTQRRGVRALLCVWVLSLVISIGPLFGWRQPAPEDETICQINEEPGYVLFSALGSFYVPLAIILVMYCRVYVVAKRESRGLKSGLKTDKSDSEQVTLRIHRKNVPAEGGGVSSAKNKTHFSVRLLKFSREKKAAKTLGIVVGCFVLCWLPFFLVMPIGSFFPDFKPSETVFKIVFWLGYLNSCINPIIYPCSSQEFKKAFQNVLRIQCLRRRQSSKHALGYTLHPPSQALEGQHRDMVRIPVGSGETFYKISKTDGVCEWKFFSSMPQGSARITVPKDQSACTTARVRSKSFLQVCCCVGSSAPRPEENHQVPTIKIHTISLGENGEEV
Put plainly: Binding affinity to the alpha-1 adrenergic receptor using a radioligand [3H]prazosin binding assay in rat brain membranes. Type of experiment: cell membranes.

In experiment [2] the test system is Rattus norvegicus. Put plainly: Effective dose was measured to inhibit 50% of quipazine induced head twitches in rat after 24 hr of peroral administration. The note with it: po.
Experiment [3] concerns Rattus norvegicus. Put plainly: Effective dose was measured to inhibit 50% of quipazine induced head twitches in rat after 24 hr r of subcutaneous administration. Type of experiment: functional. To be noted: sc. The essentials:
(§1)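 Rats received test compound sc or po, 2 or 24 h before quipazine (15 µmol/kg, sc). Head twitches were counted 30–40 min after quipazine. Counts were expressed as percent of a quipazine-treated control group, with at least four animals per dose.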

The test system of experiment [4] is Rattus norvegicus. The experiment in a line: Antagonism of Pergolide-Induced Circling Behavior in rats with unilateral 6-OHDA Lesions after 2 hr of sc injection. Format: functional. Summed up: (§2)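 Rats with unilateral 6-OHDA lesions were given pergolide (0.050 µmol/kg, sc) to induce contralateral circling. Test compound was injected sc 2 h before pergolide. The effect of each dose was expressed as percent of the mean of control sessions held one week before and one week after the test session for each rat. At least four rats were used per dose.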

For experiment [5], the system named is Rattus norvegicus. The experiment in a line: Effective dose was measured to inhibit 50% of quipazine induced head twitches in rat after 2 hr of subcutaneous administration. Format: functional. The note with it: sc. The essentials: as §1
A further experiment addresses D(2) dopamine receptor (Rattus norvegicus, UniProt P61169). The experiment in a line: Binding affinity to dopamine receptor D2 using a [3H]-spiperone binding assay in rat cortical membranes. Format: cell membranes.
The target in experiment [6] is 5-hydroxytryptamine receptor 2A (Rattus norvegicus, UniProt P14842). Put plainly: Binding affinity to serotonin 5-hydroxytryptamine 2A receptors using a radioligand [3H]ketanserin binding assay in rat cortical membranes. Type of experiment: cell membranes.
Sequence of 5-hydroxytryptamine receptor 2A (P14842 whole entry): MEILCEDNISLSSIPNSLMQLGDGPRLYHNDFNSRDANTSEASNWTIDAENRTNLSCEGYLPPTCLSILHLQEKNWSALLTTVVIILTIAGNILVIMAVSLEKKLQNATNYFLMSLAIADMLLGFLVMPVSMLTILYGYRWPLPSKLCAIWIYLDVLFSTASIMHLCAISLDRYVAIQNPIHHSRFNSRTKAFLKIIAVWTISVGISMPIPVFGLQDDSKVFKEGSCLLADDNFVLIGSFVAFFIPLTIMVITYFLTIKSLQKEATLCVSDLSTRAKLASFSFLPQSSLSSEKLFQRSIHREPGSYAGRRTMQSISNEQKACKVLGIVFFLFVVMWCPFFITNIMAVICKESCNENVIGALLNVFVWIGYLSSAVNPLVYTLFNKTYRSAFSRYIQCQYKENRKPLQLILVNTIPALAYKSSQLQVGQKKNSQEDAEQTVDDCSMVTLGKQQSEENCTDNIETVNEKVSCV
Experiment [7] concerns Rattus norvegicus. Put plainly: Effective dose was measured to inhibit 50% of quipazine induced head twitches in rat after 24 hr r of peroral administration. Format: functional. To be noted: po. The essentials: as §1
For experiment [8], the species on record is Rattus norvegicus. The experiment in a line: Effective dose was measured as fifty percent inhibition of Pergolide induced rotations in rat. Type of experiment: functional. The essentials: as §2

The structures appear in SMILES notation.

Sequence of D(2) dopamine receptor (P61169 whole entry): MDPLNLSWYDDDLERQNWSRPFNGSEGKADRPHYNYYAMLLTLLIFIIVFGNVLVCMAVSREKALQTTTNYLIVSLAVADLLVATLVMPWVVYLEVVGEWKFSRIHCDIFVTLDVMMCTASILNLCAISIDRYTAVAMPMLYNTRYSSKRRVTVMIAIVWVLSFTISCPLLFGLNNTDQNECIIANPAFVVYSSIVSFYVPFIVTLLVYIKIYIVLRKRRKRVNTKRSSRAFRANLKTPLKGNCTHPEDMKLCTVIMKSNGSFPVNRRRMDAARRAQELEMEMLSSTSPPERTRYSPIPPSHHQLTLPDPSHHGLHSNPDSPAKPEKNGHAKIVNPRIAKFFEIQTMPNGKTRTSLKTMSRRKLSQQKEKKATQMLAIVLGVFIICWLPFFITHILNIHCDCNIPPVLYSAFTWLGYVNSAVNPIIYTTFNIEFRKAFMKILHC

`CN(CCN1CCNC1=O)Cc1cn(-c2ccc(F)cc2)c2ccc(Cl)cc12` came in with an IC50 in [1] of 23 nM.

On to `CN(C)CCOc1cn(-c2ccc(F)cc2)c2ccc(Cl)cc12`, for which the IC50 in [1] was 17 nM. The IC50 values of the last two compounds are within 1.5-fold of each other.

For `CC(C)N1CCN(CCN2CCC(c3cn(-c4ccc(F)cc4)c4cc(Cl)ccc34)CC2)C1=O`, the ED50 with Rattus norvegicus [2] was 0.055 µmol/kg; in the experiment with Rattus norvegicus [3], 0.052 µmol/kg; with Rattus norvegicus [4] it was above 17 µmol/kg; in the experiment on Rattus norvegicus [5] it was 0.11 µmol/kg.

Regarding `CC(C)N1CCN(CCN(C)CCOc2cn(-c3ccc(F)cc3)c3cc(Cl)ccc23)C1=O`, the IC50 in experiment [1] worked out at 600 nM.

With `CN(CCCN1CCNC1=O)CCc1cn(-c2ccc(F)cc2)c2ccc(Cl)cc12`, the IC50 in experiment [1] was determined as 14 nM. This IC50 lies about 43-fold lower than the previous one.

On to `CN(CCCc1cn(-c2ccc(F)cc2)c2ccc(Cl)cc12)CCN1CCNC1=O`, for which the IC50 in [1] worked out at 43 nM. Against the preceding compound, the IC50 is about 3.1-fold higher.

As to `CN(C)CCc1cn(-c2ccc(F)cc2)c2cc(Cl)ccc12`, the IC50 is 650 nM at D(2) dopamine receptor, 5.5 nM in [6] and 130 nM in experiment [1].

In [1], `Fc1ccc(-n2cc(OCCN3CCCCC3)c3cc(Cl)ccc32)cc1` yielded an IC50 of 32 nM.

Take `CN(C)CCCOc1cn(-c2ccc(F)cc2)c2ccc(Cl)cc12`: the IC50 at D(2) dopamine receptor was 24 nM; in [6], 27 nM; in experiment [1], above 100 nM.

As to `CN(C)Cc1cn(-c2ccc(F)cc2)c2ccc(Cl)cc12`, the IC50 in [1] amounted to 18 nM.

With `CN(CCCN1CCNC1=O)CCc1cn(-c2ccc(F)cc2)c2cc(Cl)ccc12`, the IC50 was found to be 400 nM at D(2) dopamine receptor, 1.9 nM in experiment [6] and 54 nM in experiment [1]. The values for the ED50 in the experiment on Rattus norvegicus [3] and in the experiment on Rattus norvegicus [5] were 8.5 µmol/kg and 4.7 µmol/kg, respectively.

Turning to `CN(CCOc1cn(-c2ccc(F)cc2)c2cc(Cl)ccc12)CCN1CCNC1=O`, the ED50 in the experiment with Rattus norvegicus [7] stood at 0.25 µmol/kg; with Rattus norvegicus [5] it was 0.63 µmol/kg. In experiment [1], this compound registered an IC50 of 41 nM.

As to `CN(CCOc1cn(-c2ccc(F)cc2)c2ccc(Cl)cc12)CCN1CCNC1=O`, the ED50 with Rattus norvegicus [3] was above 9.1 µmol/kg; in the experiment with Rattus norvegicus [4], 3.6 µmol/kg; with Rattus norvegicus [5] it was 0.32 µmol/kg. The compound further displayed an IC50 in experiment [1] of 5.7 nM.

`O=C1NCCN1CCN1CCC(c2cn(-c3ccc(F)cc3)c3ccc(Cl)cc23)CC1` [SERTINDOLE]: the ED50 in the experiment on Rattus norvegicus [7] worked out at 0.039 µmol/kg; in the experiment on Rattus norvegicus [3], 0.03 µmol/kg; in the experiment with Rattus norvegicus [4], 3.7 µmol/kg; with Rattus norvegicus [5], 0.035 µmol/kg.

`CN(CCc1cn(-c2ccc(F)cc2)c2ccc(Cl)cc12)CCN1CCNC1=O`: in [1], the IC50 was determined as 15 nM.

`C#CCN(CCOc1cn(-c2ccc(F)cc2)c2ccc(Cl)cc12)CCN1CCNC1=O` showed an IC50 in experiment [1] of 88 nM.

As to `CC(C)N1CCN(CCN(C)CCc2cn(-c3ccc(F)cc3)c3cc(Cl)ccc23)C1=O`, the IC50 at D(2) dopamine receptor was found to be 190 nM; in [6] it was 5.8 nM; in experiment [1], 400 nM.

In the case of `CN(C)CCCCc1cn(-c2ccc(F)cc2)c2ccc(Cl)cc12`, the IC50 at D(2) dopamine receptor came out at 4800 nM; in [6], 100 nM; in [1], 310 nM.

Regarding `CN1CCN(CCOc2cn(-c3ccc(F)cc3)c3ccc(Cl)cc23)CC1`, the IC50 was determined as 2.4 nM on D(2) dopamine receptor, 100 nM in [6] and 150 nM in experiment [1]. The same compound returned an ED50 in the experiment with Rattus norvegicus [4] of 0.048 µmol/kg.

As to `CN(C)CCSc1cn(-c2ccc(F)cc2)c2ccc(Cl)cc12`, the IC50 in experiment [6] was 42 nM; in [1] it was 820 nM.

As to `CN(C)CCOc1cn(-c2ccc(F)cc2)c2cc(Cl)ccc12`, the IC50 in experiment [1] was found to be 170 nM.

Take `Fc1ccc(-n2cc(OCCN3CCOCC3)c3cc(Cl)ccc32)cc1`: the IC50 in experiment [1] was determined as 110 nM.

Consider `CN(C)CCCc1cn(-c2ccc(F)cc2)c2ccc(Cl)cc12`, for which the IC50 in experiment [1] was 73 nM.

For the compound `CN(CCc1cn(-c2ccc(F)cc2)c2cc(Cl)ccc12)CCN1CCNC1=O`, the IC50 at D(2) dopamine receptor was 590 nM; in [6] it was 0.95 nM; in [1], 14 nM.

Take `CN(CCCCN1CCNC1=O)Cc1cn(-c2ccc(F)cc2)c2ccc(Cl)cc12`: the IC50 on D(2) dopamine receptor is 20 nM; in [6] it was 110 nM; in [1] it was above 100 nM.

On to `CN(C)CCc1cn(-c2ccc(F)cc2)c2ccc(Cl)cc12`, for which the IC50 in [1] turned out to be 40 nM.

Consider `Cc1nc2sccn2c(=O)c1CCN1CCC(=C(c2ccc(F)cc2)c2ccc(F)cc2)CC1` [RITANSERIN], for which the ED50 is 0.98 µmol/kg in the experiment with Rattus norvegicus [3], above 21 µmol/kg in the experiment listed under Rattus norvegicus [8] and 0.1 µmol/kg in the experiment with Rattus norvegicus [5].

In the case of `CN(CCSc1cn(-c2ccc(F)cc2)c2ccc(Cl)cc12)CCN1CCNC1=O`, the IC50 on D(2) dopamine receptor was determined as 790 nM; in [1], 650 nM.

On to `CNc1cc(OC)c(C(=O)N[C@H]2CCN(Cc3ccccc3)[C@H]2C)cc1Cl` [NEMONAPRIDE], for which the IC50 in [6] is 49 nM. Moreover, in the experiment with Rattus norvegicus [4], the 50% effect level (ED50) was put at a dose of 0.0057 µmol/kg.

The compound `CCN(CCOc1cn(-c2ccc(F)cc2)c2ccc(Cl)cc12)CCN1CCNC1=O` gave an IC50 in experiment [1] of 12 nM.

Source of the values: ChEMBL document CHEMBL1129643 (J Med Chem, 1996).
